Source: ChEMBL document CHEMBL1124626, “Inhibition of 125I-labeled ristocetin binding to Micrococcus luteus cells by the peptides related to bacterial cell wall mucopeptide precursors: quantitative structure-activity relationships” (J Med Chem, 1989)
pKi: −log10 of the molar value. Peptide text beside a SMILES is read from it.

Assays:
Micrococcus luteus [1] = experiment: Inhibition of [125I]ristocetin binding to micrococcus luteus cells.; type: functional, organism-based
How it was run: (§1)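 Lyophilized M. luteus cells were boiled in 1% sodium lauryl sulfate, washed with water, and stored at 4 °C. Ristocetin was iodinated with 125I/I2 and purified on CM-cellulose. Duplicate tubes held 50 μg cells, 1 μg labeled antibiotic and varied N-acetyl peptide in sodium citrate buffer, pH 5.1, in 0.2 mL at room temperature. Tubes were centrifuged at 10000g for 10 min and supernatant γ-counted. Ki came from Cheng-Prusoff using the Scatchard Kd.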

Micrococcus luteus [2] = experiment: Inhibition of [125I]ristocetin binding to micrococcus luteus cell wall (UDP-N-acetylmuramylpentapeptide).; type: functional, organism-based; how it was run: as §1

| SMILES | pKi (Micrococcus luteus [1]) | pKi (Micrococcus luteus [2]) |
| --- | --- | --- |
| CC(=O)N[C@H](C)C(=O)O | 2.49 |  |
| CC(=O)N[C@H](C)C(=O)NCC(=O)O | 2.51 |  |
| CC(=O)N[C@H](C)C(=O)N[C@H](Cc1ccccc1)C(=O)O | 5.06 |  |
| CC(=O)N[C@H](CC(N)=O)C(=O)O |  | 2.05 |
| CC(=O)N[C@H](CC(C)C)C(=O)NCC(=O)O | 1.96 |  |
| CC(=O)NCC(=O)N[C@@H](C(=O)O)C(C)C |  | 3.47 |
| CC(=O)NCC(=O)N[C@H](CC(N)=O)C(=O)O |  | 3.14 |
| CC(=O)NCC(=O)N[C@H](CO)C(=O)O |  | 3.27 |
| CC(=O)N[C@H](C)C(=O)N[C@H](C)C(=O)O | 4.14 |  |
| CC(=O)N[C@@H](C(=O)O)C(C)C |  | 2.51 |
| CC[C@@H](C)[C@@H](NC(C)=O)C(=O)O |  | 2.55 |
| CC(=O)N[C@H](C)C(=O)N[C@H](C)C(=O)N[C@H](C)C(=O)O | 4.38 |  |
| CC(=O)NCC(=O)N[C@H](C)C(=O)O |  | 3.89 |
| CC(=O)NCC(=O)NCC(=O)O |  | 2.34 |
| CC(=O)N[C@H](Cc1ccccc1)C(=O)O | 4.00 |  |
| CC(=O)NCC(=O)N[C@H](Cc1ccccc1)C(=O)O | 5.01 |  |
| CC(=O)N[C@H](CC(C)C)C(=O)NCC(=O)NCC(=O)O |  | 2.72 |

| SMILES | pKi (Micrococcus luteus [1]) | pKi (Micrococcus luteus [2]) |
| --- | --- | --- |
| CSCC[C@@H](NC(C)=O)C(=O)O | 2.62 |  |
| CC(=O)N[C@H](CC(C)C)C(=O)O |  | 2.55 |
| CC(=O)N[C@H](Cc1c[nH]c2ccccc12)C(=O)O | 3.80 |  |
| CC(=O)NCC(=O)N[C@@H](CC(C)C)C(=O)O | 3.23 |  |
| CC(=O)NC(C(=O)O)c1ccc(O)cc1 (centres undefined) |  | 2.38 |
| C[C@@H](NC(=O)OCc1ccccc1)C(=O)O |  | 2.29 |
| CC(=O)N[C@@H](CC(C)C)C(=O)NCC(=O)NCC(=O)O |  | 2.70 |
| CC(=O)N[C@H](CC(C)C)C(=O)N[C@H](CC(C)C)C(=O)O | 2.35 |  |
| CC(=O)NCC(=O)N[C@@H](C(=O)O)[C@H](C)O |  | 2.33 |
| CC(=O)N[C@@H](CCCCN)C(=O)N[C@H](C)C(=O)N[C@H](C)C(=O)O |  | 4.80 |
| CC(=O)NCC(=O)N[C@H](CC(=O)O)C(=O)O |  | 2.85 |
| CC(=O)NCC(=O)NCC(=O)NCC(=O)O (Ac-Gly-Gly-Gly-OH) |  | 2.15 |
| CC(=O)N[C@@H](Cc1ccccc1)C(=O)NCC(=O)NCC(=O)O (Ac-Phe-Gly-Gly-OH) | 2.80 |  |
| CC(=O)N1CCC[C@H]1C(=O)NCC(=O)NCC(=O)O (Ac-Pro-Gly-Gly-OH) | 2.80 |  |
| CC(=O)N[C@@H](Cc1c[nH]c2ccccc12)C(=O)NCC(=O)NCC(=O)O (Ac-Trp-Gly-Gly-OH) | 2.92 |  |
| CC(=O)N[C@@H](Cc1ccc(O)cc1)C(=O)NCC(=O)NCC(=O)O (Ac-Tyr-Gly-Gly-OH) |  | 2.89 |
| CC(=O)NCC(=O)O [ACETURIC ACID] | 1.54 |  |
